Here are results for 14 compounds from ChEMBL document CHEMBL5143750, “Bisubstrate Inhibitors of Severe Acute Respiratory Syndrome Coronavirus-2 Nsp14 Methyltransferase” (ACS Med Chem Lett, 2022).

Bounds are passed on as bounds.

In data set [1] the test system is A549. Nature of the data set: Cytotoxicity against human A549 cells overexpressing ACE2 and TMPRSS2 incubated for 48 hrs by MTS assay. The class given is functional. The procedure, abridged:
(§1)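 A549 AT host cells were used for viability read-out. More than 95% viability at 50 μM was classed as nontoxic. CC50 values came from at least duplicate determinations and were averaged.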

Data set [2] has as its system A549. The experiment in a line: Cytotoxicity against human A549 cells overexpressing ACE2 and TMPRSS2 assessed as cell viability at 50 uM incubated for 48 hrs by MTS assay. The class given is functional. The following applies: read-out: Activity. The procedure, abridged: as §1
Data set [3] is described as follows: Metabolic stability in human liver S9 fraction assessed as half life at 1 micromol/L in presence of UDPGA measured upto 24 hrs by LC-MS/MS analysis. The class given is ADME, subcellular. The following applies: s9, 24 h, 1 µM, dose 1 µmol/L.
The nature of data set [4]: Metabolic stability in human liver S9 fraction assessed as half life at 1 micromol/L in presence of NADPH measured upto 24 hrs by LC-MS/MS analysis. The class given is ADME, subcellular. The following applies: s9, 24 h, 1 µM, dose 1 µmol/L.
Data set [5] in a line: Metabolic stability in CD-1 mouse liver S9 fraction assessed as half life at 1 micromol/L in presence of NADPH measured upto 24 hrs by LC-MS/MS analysis. Type of data set: ADME, subcellular. The conditions noted are these: s9, 24 h, 1 µM, dose 1 µmol/L.
The nature of data set [6]: Metabolic stability in CD-1 mouse liver S9 fraction assessed as half life at 1 micromol/L in presence of UDPGA measured upto 24 hrs by LC-MS/MS analysis. Type of data set: ADME, subcellular. The following applies: s9, 24 h, 1 µM, dose 1 µmol/L.
Data set [7] is described as follows: Metabolic stability in human plasma at 1 micromol/L measured upto 24 hrs by LC-MS/MS analysis. The class given is ADME, cell-free. The conditions noted are these: dose 1 µmol/L. The essentials: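 Compound was incubated in human plasma, and percentage remaining was followed over the incubation. Data are mean ± SD.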
Data set [8] has as its target Replicase polyprotein 1ab (Severe acute respiratory syndrome coronavirus 2) (UniProt P0DTD1). Nature of the data set: Stabilization of SARS-CoV-2 NSP14 expressed in Escherichia coli BL21(DE3) assessed as change in melting temperature at 200 uM incubated for 4 mins by SYPRO orange dye based thermal shift assay.
A short description of data set [9]: Metabolic stability in CD-1 mouse plasma at 1 micromol/L measured upto 24 hrs by LC-MS/MS analysis. The following applies: dose 1 µmol/L. The class given is ADME, cell-free.

What is called CC50 is the concentration giving 50% cytotoxicity. A higher CC50 goes with better tolerance by the cells. In the data set on A549 [1], `CC(C)C(=O)O[C@@H]1[C@H](OC(=O)C(C)C)[C@@H](CNS(=O)(=O)c2ccc3ccccc3c2)O[C@H]1n1cnc2c(N)ncnc21` gave a CC50 of over 100 µM.
Take `Nc1ncnc2c1ncn2[C@@H]1O[C@H](CNS(=O)(=O)c2ccc3nc(Cl)ccc3c2)[C@@H](O)[C@H]1O`: in the data set with A549 [2], the viability at 50 µM is over 95%.
On the same count and under the same terms, in the case of `Nc1ncnc2c1ncn2[C@@H]1O[C@H](CNS(=O)(=O)c2ccc3cccnc3c2)[C@@H](O)[C@H]1O` it was over 95%.
With `Nc1ncnc2c1ncn2[C@@H]1O[C@H](C[C@@H](N)CC[C@H](N)C(=O)O)[C@@H](O)[C@H]1O` [SINEFUNGIN], in the data set on A549 [2], the viability at 50 µM was over 95%.
The term ΔTm denotes the shift of the melting midpoint relative to a reference. On to `Nc1ncnn2c([C@@H]3O[C@H](CNS(=O)(=O)c4ccc5ccccc5c4)[C@@H](O)[C@H]3O)ccc12`, for which the t1/2 in [3] was over 0.75 h; in data set [4], 14 h; in [5], 0.482 h; in data set [6], over 0.75 h. The CC50 in the data set on A549 [1] was over 100 µM. Moreover, the t1/2 at 24 h, 1 µM in data set [7] and in data set [9] was over 24 h in each case. Moreover, in [8], the shift in melting temperature (ΔTm) was over 8 °C.
For `Nc1ncnc2c1ncn2[C@@H]1O[C@H](CNC(=O)c2ccc3ccccc3c2)[C@@H](O)[C@H]1O`, the viability at 50 µM in the data set with A549 [2] is over 95%.
The compound `CC(=O)Nc1ncnc2c1ncn2[C@@H]1O[C@H](CNS(=O)(=O)c2ccc3ccccc3c2)[C@@H](OC(C)=O)[C@H]1OC(C)=O` returned a CC50 in the data set on A549 [1] of over 100 µM.
Still for that read-out and setting: in the case of `CCC(CC)COC(=O)[C@H](C)N[P@](=O)(OC[C@H]1O[C@@](C#N)(c2ccc3c(N)ncnn23)[C@H](O)[C@@H]1O)Oc1ccccc1` it was 43 µM.
Same read-out and setting: in the case of `CC(=O)O[C@@H]1[C@H](OC(C)=O)[C@@H](CNS(=O)(=O)c2ccc3ccccc3c2)O[C@H]1n1cnc2c(N)ncnc21` it was over 100 µM.
On to `O=c1ccc2ccc(O)cc2o1` [UMBELLIFERONE], for which the t1/2 in data set [6] was found to be 0.013 h.
`Nc1ncnc2c1ncn2[C@@H]1O[C@H](CNS(=O)(=O)c2ccc3ccccc3c2)[C@@H](O)[C@H]1O`: the t1/2 in [3] was over 0.75 h; in [4], 11.2 h; in data set [5], 4.55 h; in data set [6], over 0.75 h. Further, the viability at 50 µM in the data set with A549 [2] is over 95%. Also, the t1/2 at 24 h, 1 µM in [7] and in data set [9] was over 24 h in each case. Moreover, in [8], the ΔTm is over 8 °C.
As for `CC(=O)O[C@@H]1[C@H](OC(C)=O)[C@@H](CNS(=O)(=O)c2ccc3ccccc3c2)O[C@H]1c1ccc2c(N)ncnn12`, in the data set on A549 [1], the half-maximal cytotoxic concentration (CC50) is 63 µM.
`CC(=O)Nc1ncnc2c1ncn2[C@@H]1O[C@H](CNS(=O)(=O)c2ccc3ccccc3c2)[C@@H](O)[C@H]1O`: the CC50 with A549 [1] was over 100 µM. For the same compound, the ΔTm in [8] is over 8 °C.
`Nc1ncnc2c1ncn2[C@@H]1O[C@H](CNCc2ccc3ccccc3c2)[C@@H](O)[C@H]1O`: in the data set on A549 [2], the viability at 50 µM is over 95%.
